Measurements published in ChEMBL document CHEMBL1159071, “Discovery of 4-(5-methyloxazolo[4,5-b]pyridin-2-yl)-1,4-diazabicyclo[3.2.2]nonane (CP-810,123), a novel alpha 7 nicotinic acetylcholine receptor agonist for the treatment of cognitive disorders in schizophrenia: synthesis, SAR development, and in vivo efficacy in cognition models” (J Med Chem, 2010).
Activity calls are given as the source filed them. The calls are words filed in the database; no cut-off is given here.

Assays:
[1] = target: T1, Muscarinic acetylcholine receptor M1 (Homo sapiens, UniProt P11229); assay: Inhibition of muscarinic M1 receptor
T1 sequence (P11229 whole entry): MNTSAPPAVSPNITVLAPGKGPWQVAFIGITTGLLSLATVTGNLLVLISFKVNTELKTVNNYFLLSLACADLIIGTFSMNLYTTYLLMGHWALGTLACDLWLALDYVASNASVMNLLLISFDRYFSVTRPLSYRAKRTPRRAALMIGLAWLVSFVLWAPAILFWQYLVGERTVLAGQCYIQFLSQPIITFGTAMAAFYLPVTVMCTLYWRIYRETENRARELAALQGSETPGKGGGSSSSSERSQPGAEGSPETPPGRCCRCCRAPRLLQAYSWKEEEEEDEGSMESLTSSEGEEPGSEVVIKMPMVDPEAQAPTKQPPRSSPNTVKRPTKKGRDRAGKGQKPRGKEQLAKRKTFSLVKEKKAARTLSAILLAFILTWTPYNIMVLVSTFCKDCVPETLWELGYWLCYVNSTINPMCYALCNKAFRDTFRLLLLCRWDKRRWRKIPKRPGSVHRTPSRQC

[2] = Agonist activity at human alpha7 nAChR/mouse 5HT3 chimeric receptor expressed in SH-EP1 cells assessed as increase in intracellular calcium level; assay type: functional, cell-based
Outline: (§1)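 α7-5HT3 chimera stably in SH-EP1 cells grown to confluence; loaded with Calcium Green 1 AM (2 μM final) 60 min at 37 °C. Compound added directly; calcium rise read by FLIPR (excitation 488 nm, emission >525 nm).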

[3] = target: Neuronal acetylcholine receptor subunit alpha-7 (Homo sapiens, UniProt P36544); assay: Displacement of [125I]BTX from human alpha7 nicotinic acetylcholine receptor expressed in IMR32 cells; assay type: cell-based, IMR-32
Outline: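 Human α7 nAChR in IMR-32 cells, [125I]BTX radioligand. Six-point concentration-response curve, run in triplicate and averaged.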

Rattus norvegicus [4] = assay: Free plasma concentration in Sprague-Dawley rat auditory sensory gating deficit model at 0.3 mg/kg, sc after 40 mins; assay type: functional; details: route subcutaneous
Outline: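 Rats given 0.3 mg/kg sc; free plasma concentration measured about 40 min after dosing.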

Rattus norvegicus [5] = assay: Cognitive enhancement in Sprague-Dawley rat assessed as reversal of amphetamine-induced auditory sensory gating deficit at 0.3 mg/kg, sc; assay type: functional, organism-based; set-up: dose 0.3 mg/kg
Outline: (§2)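 Male Sprague-Dawley rats (250-300 g) under chloral hydrate (400 mg/kg ip), femoral vein cannulated. CA3 hippocampal field potential recorded; auditory-evoked responses averaged over 50 stimulus pairs at 10 s interstimulus interval. Gating disrupted by d-amphetamine 1 mg/kg iv; compound sc. Read-out is reversal of the amphetamine deficit; PBS vehicle; two-tailed paired t-test.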

Plasma = assay: Fraction unbound in rat plasma; assay type: ADME, cell-free
[6] = Half life in human liver microsomes; assay type: ADME, Microsome
Outline: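 Stability in human liver microsomes.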

[7] = Agonist activity at human alpha7 nAChR/mouse 5HT3 chimeric receptor expressed in SH-EP1 cells assessed as increase in intracellular calcium level relative to 100 uM nicotine; assay type: functional; outline: as §1
[8] = target: T2, Muscarinic acetylcholine receptor M4 (Homo sapiens, UniProt P08173); assay: Inhibition of muscarinic M4 receptor
T2 sequence (P08173 whole entry): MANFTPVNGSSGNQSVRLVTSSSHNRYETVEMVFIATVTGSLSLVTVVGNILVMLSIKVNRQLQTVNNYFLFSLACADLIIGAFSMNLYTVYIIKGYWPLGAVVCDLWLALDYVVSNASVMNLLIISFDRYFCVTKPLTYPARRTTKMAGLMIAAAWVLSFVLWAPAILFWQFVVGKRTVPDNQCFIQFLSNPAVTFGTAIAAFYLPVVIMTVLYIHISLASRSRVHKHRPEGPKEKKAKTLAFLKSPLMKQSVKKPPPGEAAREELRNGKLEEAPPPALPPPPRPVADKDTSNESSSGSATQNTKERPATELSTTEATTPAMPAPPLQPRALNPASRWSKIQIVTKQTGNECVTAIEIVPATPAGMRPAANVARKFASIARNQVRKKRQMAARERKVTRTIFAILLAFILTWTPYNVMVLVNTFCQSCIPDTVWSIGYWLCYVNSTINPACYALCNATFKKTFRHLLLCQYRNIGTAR

[9] = target: T3, Muscarinic acetylcholine receptor M5 (Homo sapiens, UniProt P08912); assay: Inhibition of muscarinic M5 receptor
T3 sequence (P08912 whole entry): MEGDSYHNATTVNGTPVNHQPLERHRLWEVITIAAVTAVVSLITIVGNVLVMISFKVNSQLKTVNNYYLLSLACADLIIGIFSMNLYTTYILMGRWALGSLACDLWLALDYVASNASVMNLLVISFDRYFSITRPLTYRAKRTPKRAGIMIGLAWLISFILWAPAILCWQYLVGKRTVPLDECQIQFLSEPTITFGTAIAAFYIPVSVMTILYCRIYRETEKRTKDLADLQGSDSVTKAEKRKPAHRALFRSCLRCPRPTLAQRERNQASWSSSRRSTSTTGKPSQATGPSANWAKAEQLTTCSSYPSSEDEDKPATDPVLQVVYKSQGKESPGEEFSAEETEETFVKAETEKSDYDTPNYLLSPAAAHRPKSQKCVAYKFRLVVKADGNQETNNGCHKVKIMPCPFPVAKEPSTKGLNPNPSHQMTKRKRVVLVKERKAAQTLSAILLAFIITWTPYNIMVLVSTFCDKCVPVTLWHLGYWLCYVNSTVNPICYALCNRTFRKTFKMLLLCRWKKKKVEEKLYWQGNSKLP

[10] = target: Muscarinic acetylcholine receptor M3 (Homo sapiens, UniProt P20309); assay: Inhibition of muscarinic M3 receptor
[11] = target: Neuronal acetylcholine receptor subunit alpha-7 (Rattus norvegicus) (UniProt Q05941); assay: Ex vivo receptor binding at alpha7 nicotinic acetylcholine receptor in rat hippocampal brain after 30 mins by [125I]alpha-bungarotoxin binding assay; assay type: tissue-based; details: Hippocampus
Outline: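 Rats dosed sc with compound or vehicle, 3 per dose group; hippocampus taken 30 min later and homogenized in HEPES buffer pH 7.5. Homogenate incubated 2 h at 37 °C with 0.4 nM [125I]α-bungarotoxin. Nonspecific binding with 1 μM methyllycaconitine; filtration onto GF/B. Occupancy-versus-dose ED50 derived.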

[12] = Aqueous solubility of the compound; assay type: physicochemical; details: buffer
Rattus norvegicus [13] = assay: Cognitive enhancement in Sprague-Dawley rat assessed as reversal of amphetamine-induced auditory sensory gating deficit at 0.1 mg/kg, sc; assay type: functional, organism-based; set-up: dose 0.1 mg/kg; outline: as §2
[14] = target: Neuronal acetylcholine receptor subunit alpha-7 (Rattus norvegicus, UniProt Q05941); assay: Displacement of [125I]BTX from rat alpha7 nicotinic acetylcholine receptor expressed in GH4C1 cells; assay type: cell-based, GH4-C1
Outline: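 GH4C1 membranes (20 mM HEPES, 118 mM NaCl, 4.5 mM KCl, 2.5 mM CaCl2, 1.2 mM MgSO4, pH 7.5) incubated 2 h at 37 °C with [125I]α-bungarotoxin 0.4 nM final. Nonspecific binding with 1 μM methyllycaconitine; filtration onto PEI-treated GF/B filters. Ki = IC50/(1+[L]/KD); six-point curves in triplicate; geometric mean with 95% CI.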

Chain of Neuronal acetylcholine receptor subunit alpha-7 (Homo sapiens, UniProt P36544) (P36544 whole entry): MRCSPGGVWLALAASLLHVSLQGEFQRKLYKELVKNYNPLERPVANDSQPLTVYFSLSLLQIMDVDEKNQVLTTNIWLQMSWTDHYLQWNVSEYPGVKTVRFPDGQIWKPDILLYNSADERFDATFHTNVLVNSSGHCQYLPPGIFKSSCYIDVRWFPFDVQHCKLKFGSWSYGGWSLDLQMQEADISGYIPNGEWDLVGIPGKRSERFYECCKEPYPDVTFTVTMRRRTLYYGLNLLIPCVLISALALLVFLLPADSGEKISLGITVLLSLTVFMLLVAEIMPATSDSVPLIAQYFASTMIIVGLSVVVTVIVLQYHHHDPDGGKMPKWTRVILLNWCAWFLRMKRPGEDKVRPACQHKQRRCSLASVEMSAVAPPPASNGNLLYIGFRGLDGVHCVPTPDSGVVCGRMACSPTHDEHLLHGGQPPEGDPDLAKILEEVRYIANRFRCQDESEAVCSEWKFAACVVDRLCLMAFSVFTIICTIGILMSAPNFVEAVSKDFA
Chain of Neuronal acetylcholine receptor subunit alpha-7 (Rattus norvegicus) (Q05941 whole entry): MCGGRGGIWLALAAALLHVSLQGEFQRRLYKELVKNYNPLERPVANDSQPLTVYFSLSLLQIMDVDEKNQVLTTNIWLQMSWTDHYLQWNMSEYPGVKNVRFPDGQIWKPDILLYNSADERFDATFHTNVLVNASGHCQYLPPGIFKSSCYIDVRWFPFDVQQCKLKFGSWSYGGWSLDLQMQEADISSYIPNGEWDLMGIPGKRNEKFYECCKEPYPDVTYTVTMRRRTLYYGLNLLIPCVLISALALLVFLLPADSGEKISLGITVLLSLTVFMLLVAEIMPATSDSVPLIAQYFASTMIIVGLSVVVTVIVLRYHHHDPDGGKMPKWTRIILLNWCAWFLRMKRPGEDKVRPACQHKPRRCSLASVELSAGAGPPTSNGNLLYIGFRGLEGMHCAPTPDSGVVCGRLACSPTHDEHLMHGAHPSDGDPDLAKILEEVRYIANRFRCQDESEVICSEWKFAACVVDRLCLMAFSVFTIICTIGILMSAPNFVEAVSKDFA
Chain of Neuronal acetylcholine receptor subunit alpha-7 (Rattus norvegicus, UniProt Q05941) (Q05941 whole entry): as above
Chain of Muscarinic acetylcholine receptor M3 (P20309 whole entry): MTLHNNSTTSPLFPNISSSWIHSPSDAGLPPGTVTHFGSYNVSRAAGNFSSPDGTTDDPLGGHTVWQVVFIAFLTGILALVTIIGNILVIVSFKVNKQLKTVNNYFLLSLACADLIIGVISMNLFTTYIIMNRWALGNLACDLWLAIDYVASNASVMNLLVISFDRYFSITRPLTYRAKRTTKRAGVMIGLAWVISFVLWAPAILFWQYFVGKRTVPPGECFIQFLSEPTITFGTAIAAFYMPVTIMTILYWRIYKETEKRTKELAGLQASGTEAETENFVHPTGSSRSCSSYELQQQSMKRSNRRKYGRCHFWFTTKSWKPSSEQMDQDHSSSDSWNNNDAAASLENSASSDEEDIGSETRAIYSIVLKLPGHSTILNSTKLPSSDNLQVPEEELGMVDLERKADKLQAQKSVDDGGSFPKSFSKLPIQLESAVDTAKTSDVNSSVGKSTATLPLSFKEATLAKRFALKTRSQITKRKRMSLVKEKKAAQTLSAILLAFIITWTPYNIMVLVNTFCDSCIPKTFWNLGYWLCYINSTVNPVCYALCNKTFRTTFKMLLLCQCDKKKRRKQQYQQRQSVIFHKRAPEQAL

SMILES: Cc1ccc2oc(N3CCN4CCC3CC4)nc2n1
- Ki [1]: 14 µM
- EC50 [2]: 0.244 µM
- Ki [3]: 0.0164 µM
- Cp(f) (Rattus norvegicus [4]): 326 nM
- Activity (Rattus norvegicus [5]): Active
- Fu (Plasma): 0.78%
- half-life [6]: > 2 h
- Efficacy [7]: 46%
- Ki [8]: 3 µM
- Ki [9]: 5.2 µM
- Ki [10]: 8.3 µM
- ED50 [11]: 0.34 mg/kg
- solubility [12]: > 2400 µg/mL
- Activity (Rattus norvegicus [13]): Active
- Ki [14]: 0.0135 µM
